# Active and inactive are the calls of the source. The calls are words filed in the database; no cut-off is given here.
# Tests used:
# [1] = target: Coagulation factor X (Homo sapiens) (UniProt P00742); assay: Inhibition of human F10a up to 100 uM pre-incubated for 10 mins before Pefachrome Fxa addition and measured after […] based assay
# [2] = system: Staphylococcus aureus; assay: Inhibition of virulence-related genes expression in methicillin-resistant Staphylococcus aureus ATCC 33591 assessed as reduction in agrB expression at 16 uM by qPCR analysis relative to control; format: functional
# Method in brief: (§1)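 Total RNA from 2×10⁸ CFU treated MRSA by liquid-nitrogen freeze-thaw and TRIzol; qPCR relative to gyrB endogenous control; three experiments, triplicate wells.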
# [3] = Toxicity in BALB/c mouse model of skin abscess infected with methicillin-resistant Staphylococcus aureus ATCC 33591 assessed as effect on uric acid levels at 1.5 to 3 mg/kg injected into shaved area of skin once daily for 4 days; format: organism-based; details: in vivo, other, 96 h
# Method in brief: (§2)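 Infected BALB/c mice (n=5/group) dosed 1.5 or 3 mg/kg into the infected skin once daily for 4 days; blood collected on day 4 and day 14, centrifuged 3,500 rpm 15 min, serum biochemistry analysed.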
# [4] = system: Staphylococcus aureus; assay: Inhibition of virulence-related genes expression in methicillin-resistant Staphylococcus aureus ATCC 33591 assessed as reduction in RNAIII effector, expression at 16 uM by qPCR analysis relative to control; format: functional; method in brief: as §1
# [5] = target: 20S proteasome (Homo sapiens) (UniProt P49721+P20618+P28074+P28062+P28065+P28072+P25786+P25787+P25788+P25789+P28066+P60900+O14818+Q8TAA3+P40306+A5LHX3+P49720+P28070+Q99436); assay: Inhibition of 20S proteasome (unknown origin) pre-incubated before Suc-LLVY-AM addition and measured after 1 hr by fluorescence based assay; format: protein-complex assay
# [6] = system: Staphylococcus aureus; assay: (§3) Antivirulence activity against methicillin-resistant Staphylococcus aureus ATCC 33591 infected in BALB/c mouse model of skin abscess assessed as reduction in heart histopathological changes at 1.5 to 3 mg/kg injected into shaved area of skin once daily for 4 days measured after 12 hrs post last dose by hematoxylin and eosin staining based optical microscopy; format: functional, organism-based
# Method in brief: (§4)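 Same MRSA ATCC 33591 skin-abscess model in female BALB/c mice (n=5/group), 40 µL compound at 1.5 or 3 mg/kg injected into the infected shaved skin once daily for 4 days. On day 4 infected skin and heart, liver, spleen, lung, kidney fixed in 4% paraformaldehyde, embedded, sectioned, H&E stained and examined by microscopy; PBS-treated uninfected and vehicle controls.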
# [7] = target: T1, ATP-dependent Clp protease proteolytic subunit (Staphylococcus aureus (strain NCTC 8325)) (UniProt Q2G036); assay: Inhibition of ClpP in Staphylococcus aureus NCTC8325 with complemented deltaclpP/pYJ335::clpP (deltaclpP+) assessed as reduction in bacteria-induced hemolysis of sheep erythrocytes by measuring hemoglobin release incubated for 15 mins
# T1 sequence (whole entry): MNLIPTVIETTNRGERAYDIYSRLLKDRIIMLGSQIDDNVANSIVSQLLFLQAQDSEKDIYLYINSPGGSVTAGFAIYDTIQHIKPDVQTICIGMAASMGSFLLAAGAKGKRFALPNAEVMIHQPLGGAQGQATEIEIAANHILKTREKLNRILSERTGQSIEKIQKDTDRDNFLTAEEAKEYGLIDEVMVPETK
# Method in brief: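 S. aureus strains grown overnight in MHB, diluted to OD600 0.05, then grown at 37 °C to OD600 ~0.6. Serially diluted inhibitor or DMSO added for 8 h more growth. Supernatant mixed 1:1 with 5% sheep erythrocytes, spun 1,500 rpm for 15 min, hemoglobin read at 545 nm. EC50 by nonlinear fit; thrice, triplicate tubes.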
# [8] = Toxicity in BALB/c mouse model of skin abscess infected with methicillin-resistant Staphylococcus aureus ATCC 33591 assessed as induction of adverse effects at 1.5 to 3 mg/kg injected into shaved area of skin once daily for 4 days measured every day; format: organism-based; details: in vivo, other, 96 h
# Method in brief: (§5)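 Female BALB/c mice, 6-8 weeks, n=5 per group, backs shaved and depilated 1 day before; 50 µL subcutaneous 1.7 × 10⁹ CFU/mL MRSA ATCC 33591. From 6 h post-infection, 40 µL vehicle, vancomycin 3 mg/kg, or compound 1.5 or 3 mg/kg injected at infection site once daily for 4 days; weight recorded daily. Skin homogenised in saline 12 h after last dose, plated on LB agar 37 °C ≥16 h; log10 CFU/abscess; t-test.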
# [9] = target: T1, ATP-dependent Clp protease proteolytic subunit (Staphylococcus aureus (strain NCTC 8325)); assay: Induction of thermal stabilization of ClpP in methicillin-resistant Staphylococcus aureus ATCC 33591 assessed as protein stability up to 83 degC pre-incubated for 2 hrs by CETSA method
# Method in brief: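 MRSA grown at 37 °C in TSB with DMSO or 100 µM compound 2 h; cells in TE buffer (~4×10⁹ CFU/mL), lysostaphin 37 °C 30 min; supernatant heated 5 min at set temperatures, 3 min RT, ice, spun 20,000 g 20 min; soluble ClpP by western blot with polyclonal anti-ClpP.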
# [10] = system: Staphylococcus aureus; assay: as §3, with “kidney” for “heart”; format: functional, organism-based; method in brief: as §4
# [11] = Induction of hemolysis in sheep erythrocytes by measuring hemoglobin release incubated for 15 mins; format: cell-based, Ovis aries, Erythrocyte
# Method in brief: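 Serially diluted compound mixed directly with 2% sheep erythrocytes in 10 mM Tris pH 7.4, 0.9% NaCl. Buffer served as negative and water as positive control. After 1,500 rpm, 15 min spin, released hemoglobin read at 545 nm. Three experiments, triplicate tubes.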
# [12] = system: Staphylococcus aureus; assay: Antivirulence activity against methicillin-resistant Staphylococcus aureus ATCC 33591 infected in BALB/c mouse model of skin abscess assessed as effect on bacterial recovery levels at 1.5 to 3 mg/kg injected into shaved area of skin once daily for 4 days measured after 12 hrs post last dose; format: functional, organism-based; method in brief: as §5
# [13] = system: Staphylococcus aureus; assay: Growth inhibition of methicillin-resistant Staphylococcus aureus ATCC 33591 incubated for 18 hrs by broth microdilution method; format: functional; details: ATCC 33591, 18 h
# Method in brief: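 MRSA ATCC 33591 at ~5×10⁵ CFU/mL in MHB with graded compound concentrations vs DMSO; OD600 growth curves over 18 h; three experiments, triplicate wells. MIC by CLSI broth microdilution in CAMHB, 0.5-256 µg/mL, 18 h at 37 °C, lowest concentration with no visible growth.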
# [14] = Inhibition of Pseudomonas aeruginosa ClpP1 expressed in Escherichia coli […] pre-incubated for 10 mins before Suc-LY- AMC addition and measured after 1 hr by fluorescence based assay relative to control
# Method in brief: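 PaClpP1 (0.5 μM monomer) in 25 mM Tris-Cl pH 7.5, 150 mM NaCl. Preincubated 10 min at RT with inhibitor, two-fold dilutions over 8 steps from 50 μM. Then 50 μM Suc-LY-AMC, 380/440 nm for 1 h at 37 °C, slopes normalized to DMSO. Thrice, triplicate wells.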
# [15] = system: Staphylococcus aureus; assay: as §3, with “spleen” for “heart”; format: functional, organism-based; method in brief: as §4
# [16] = Toxicity in BALB/c mouse model of skin abscess infected with methicillin-resistant Staphylococcus aureus ATCC 33591 assessed as increase in direct bilirubin levels at 1.5 to 3 mg/kg injected into shaved area of skin once daily for 4 days; format: organism-based; details: in vivo, other, 96 h; method in brief: as §2
# Coagulation factor X (Homo sapiens), sequence (P00742 41-179 limits assumed): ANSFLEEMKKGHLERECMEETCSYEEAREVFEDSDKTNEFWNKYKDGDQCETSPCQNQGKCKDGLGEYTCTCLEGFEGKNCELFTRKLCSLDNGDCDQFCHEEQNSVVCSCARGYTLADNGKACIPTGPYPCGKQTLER
# Coagulation factor X (Homo sapiens), sequence (P00742 235-488 limits assumed): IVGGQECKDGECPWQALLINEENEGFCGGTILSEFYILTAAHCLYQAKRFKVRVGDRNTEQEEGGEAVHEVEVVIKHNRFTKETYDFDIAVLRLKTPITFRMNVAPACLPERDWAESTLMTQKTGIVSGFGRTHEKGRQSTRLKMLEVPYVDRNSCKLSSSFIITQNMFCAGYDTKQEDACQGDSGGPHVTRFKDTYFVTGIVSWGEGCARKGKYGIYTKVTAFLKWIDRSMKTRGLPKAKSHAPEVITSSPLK
smiles,measurement,setting,value
CC(C)C[C@H](NC(=O)[C@H](Cc1c[nH]c2ccccc12)NC(=O)c1cc(Cl)ccc1Cl)B(O)O,inhibition,[1],inactive
same,fold change (FC),[2],2
same,Activity,[3],Non-Toxic
same,fold change (FC),[4],>10
same,inhibition,[5],Active
same,Activity,[6],Active
same,inhibition,[7],Dose-dependent effect
same,Activity,[8],Non-Toxic
same,Activity,[9],Active
same,Activity,[10],Active
same,HC50 at 0.25 h,[11],> 500 µM
same,Activity,[12],Active
same,MIC,[13],64 to 128 µg/mL
same,IC50,[14],3 to 25 µM
same,Activity,[15],Active
same,Activity,[16],Toxic

# From ChEMBL document CHEMBL4402562, “Discovery of Novel Peptidomimetic Boronate ClpP Inhibitors with Noncanonical Enzyme Mechanism as Potent Virulence Blockers in Vitro and in Vivo” (J Med Chem, 2020)
